Measurements pooled from the literature.
Lines come from different studies, so protocols differ.
ST14: Suppressor of tumorigenicity 14 protein (ST14, Homo sapiens, UniProt Q9Y5Y6)
CDK2 with cyclin A2: Cyclin-dependent kinase 2, with cyclin A2 (CDK2, Homo sapiens, UniProt P24941)

SMILES | target | test | conditions | quantity | value
CCCC[C@H](NC(=O)[C@H](Cc1cscn1)NC(=O)CCc1ccccc1)C(=O)N[C@@H](CCCNC(=N)N)C(=O)c1nc2ccccc2s1 | ST14 | enzyme activity, inhibitor | 0.1 µM | remaining activity | 37%
CNC(=O)c1cc(Oc2ccc(NC(=O)Nc3ccc(Cl)c(C(F)(F)F)c3)cc2)ccn1 | CDK2 with cyclin A2 | enzyme activity, inhibitor | 0.1 µM | inhibition | 58.2%
COc1cc(-c2cncc3c2CN(C)Cc2cc(N4CCNCC4)ccc2-3)cc(OC)c1OC | Cyclin-dependent kinase 2, with cyclin A (CDK2, Homo sapiens, UniProt P24941) | enzyme activity, inhibitor | 1 µM | remaining activity | 100%
C=CC(=O)N1CCC(COCC(=O)N2CCN(c3nc(-c4cnc(N)nc4C(F)F)nc(N4CCOC[C@@H]4C)n3)CC2)CC1 | Vascular endothelial growth factor receptor 3 (FLT4, Homo sapiens, UniProt P35916) | binding, competition with immobilised ligand | 1 µM | remaining binding | 83%
N=C(N)NCCC[C@H](NC(=O)[C@H](Cc1ccc2ccccc2c1)NC(=O)[C@H](Cc1cscn1)NC(=O)CCc1ccccc1)C(=O)c1nc2ccccc2s1 | ST14 | enzyme activity, inhibitor | 0.1 µM | remaining activity | 8%
Cc1cc([C@@H](C)Nc2ccccc2C(=O)O)c2nc(N3CCC(F)(F)CC3)c(C#N)c(=O)n2c1 | Mitogen-activated protein kinase 10 (MAPK10, Homo sapiens, UniProt P53779) | binding, competition with immobilised ligand | 1 µM | remaining binding | 100%
CC(=O)Nc1c(N)nc(SCC(=O)NN)[nH]c1=O | CDK2 with cyclin A2 | enzyme activity, inhibitor | 0.5 µM | inhibition | 53.4%
C=CCCCCCC(C)(NC(=O)[C@H](Cc1cscn1)NC(=O)CCc1ccccc1)C(=O)N[C@@H](CCCNC(=N)N)C(=O)c1nc2ccccc2s1 (stereo partly shown) | ST14 | enzyme activity, inhibitor | 0.1 µM | remaining activity | 89%
CC(=O)Nc1c(N)nc(SCC(=O)N/N=C/c2ccc([N+](=O)[O-])cc2)[nH]c1=O | CDK2 with cyclin A2 | enzyme activity, inhibitor | 0.5 µM | inhibition | 51.5%
CNc1ncc2c(/C=C/C(=O)N3CCC(OC)CC3)nn(Cc3cccc(C(F)(F)F)c3)c2n1 | Serine/threonine-protein kinase VRK1 (VRK1, Homo sapiens, UniProt Q99986) | enzyme activity, inhibitor, radiometric | 1 µM | remaining activity | 100%
